Where “and” joins values, the source holds several entries; their conditions need not be identical. Identical values can stand only once.
Tests used:
platelet aggregation = conditions: cited from earlier work
CYP3A4 = conditions: cited from earlier work
[1] = Clinical pharmacokinetics of CLP and its metabolites in plasma; assay type: in vivo, patients (human)
Summary of the method: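 Caucasian patients scheduled for PCI or coronarography got 75 mg daily for 7 days, fasting. On day 7, plasma was sampled at 0.5, 1, 2, 3, 4, 6, 12 and 24 h (44 patients) or at 0.5 and 2 h only (38). Plasma was spiked with piroxicam, acetonitrile-precipitated, filtered, dried and reconstituted for HPLC–MS/MS. Quantifiable ranges were parent 0.25–5, derivatized thiol metabolites 0.25–50 and main metabolite 50–10,000 ng/mL. Tmax was taken directly from measured concentrations.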

[2] = tested on: ADP-induced platelet aggregation; conditions: 75 mg CLP daily
[3] = in vivo; cited from earlier work
[4] = cited from earlier work

In the case of COC(=O)C(c1ccccc1Cl)N1CCC(S)C(=CC(=O)O)C1 (stereo not drawn) [H4], the antiaggregation properties (platelet aggregation) is given as “exhibits antiaggregation properties”.

For COC(=O)[C@H](c1ccccc1Cl)N1CCC2SC(=O)C=C2C1 (stereo partly drawn) [2-oxo-CLP], the “share of 2-oxo-CLP transformed into the thiol entities by CYP3A4” value (CYP3A4) is listed as ~40% and 39.8%.

For COC(=O)[C@H](c1ccccc1Cl)N1CCC(S)/C(=C\C(=O)O)C1 (stereo partly drawn) [H3], the antiaggregation properties (platelet aggregation) is given as “only H4 exhibits antiaggregation properties”.

In the case of COC(=O)[C@H](c1ccccc1Cl)N1CCc2sccc2C1 [CLP, Clopidogrel], the Tmax ([1]; human, plasma, oral, 75 mg) is reported as 1 h, the “median AUCagr for wt/wt genotype versus heterozygotes” value ([2]; samples 2–3 h after administration, p = 0.484) is reported as “lower” and the “classification of patients by response to CLP” value ([2]; threshold for CLP resistance AUCagr above 486 AU*min) is reported as “Almost all studied patients were classified as responders”. The “share of absorbed drug undergoing bioactivation pathway to thiol metabolite” value [3] was “Approximately 15%” and the “patients treated with CLP who respond poorly to the drug” value [4] was 5–50%.

In the case of O=C(O)[C@H](c1ccccc1Cl)N1CCc2sccc2C1 [CLPM], the “time after CLP administration up to which concentrations were quantifiable” value ([1]; patients, 75 mg CLP daily, day 7, plasma) is reported as “up to 24 h”.

— paper PMC5306247 (European Journal of Drug Metabolism and Pharmacokinetics, 2016)
